From ChEMBL document CHEMBL3259775, “Towards the development of 5-HT₇ ligands combining serotonin-like and arylpiperazine moieties” (Eur J Med Chem, 2014)

biological target: T1, 5-hydroxytryptamine receptor 7 (Homo sapiens, UniProt P34969); test: Displacement of [3H]5-HT from human 5-HT7 receptor expressed in HEK293 cells after 30 mins by microbeta counting analysis; format: cell-based
T1 sequence (P34969 whole entry): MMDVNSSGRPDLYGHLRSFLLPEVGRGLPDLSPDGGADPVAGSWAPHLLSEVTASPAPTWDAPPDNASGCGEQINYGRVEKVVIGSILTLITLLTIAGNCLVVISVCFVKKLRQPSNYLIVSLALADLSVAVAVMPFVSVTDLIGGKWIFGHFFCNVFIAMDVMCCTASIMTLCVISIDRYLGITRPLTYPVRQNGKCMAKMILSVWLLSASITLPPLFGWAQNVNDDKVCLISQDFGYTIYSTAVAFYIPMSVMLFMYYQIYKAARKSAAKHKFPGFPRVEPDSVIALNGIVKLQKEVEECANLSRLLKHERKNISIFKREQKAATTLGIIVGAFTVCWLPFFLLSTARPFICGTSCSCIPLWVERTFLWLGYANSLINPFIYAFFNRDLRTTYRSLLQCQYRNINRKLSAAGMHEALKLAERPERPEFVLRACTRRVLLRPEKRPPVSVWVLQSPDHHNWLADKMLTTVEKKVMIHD

| Compound | Ki |
| --- | --- |
| Oc1cccc(CCCN2CCN(c3ccccc3)CC2)c1 | 40 nM |
| Cc1[nH]c2ccc(O)cc2c1CCN1CCN(c2cccc3ccccc23)CC1 | 12.8 nM |
| Cc1cccc(N(C)CCCN2CCN(c3ccccc3)CC2)c1 | 84.8 nM |
| CN(CCCCCCN1CCN(c2cccc3ccccc23)CC1)c1cccc(O)c1 | 39.4 nM |
| NC(=O)c1cccc(NCCCN2CCN(c3ccccc3)CC2)c1 | 63.3 nM |
| CN(CCCN1CCC(N(c2ccccc2)c2ccccc2)CC1)c1cccc(O)c1 | 310 nM |
| CN(CCN1CCN(c2ccccc2)CC1)c1cccc(O)c1 | 161 nM |
| Oc1cccc(N(CCCN2CCN(c3ccccc3)CC2)c2ccccc2)c1 | 90.1 nM |
| CN(CCN1CCN(c2ccccc2)CC1)c1cccc([N+](=O)[O-])c1 | 332 nM |
| OCc1cccc(NCCCN2CCN(c3ccccc3)CC2)c1 | 109 nM |
| CN(CCCN1CCN(c2ccccc2)CC1)c1cccc(NS(C)(=O)=O)c1 | 39.6 nM |
| Oc1cccc(NCCCN2CCN(c3ccccc3)CC2)c1 | 10.1 nM |
| Oc1cccc2c1CC(N1CCN(c3ccccc3)CC1)CC2 (racemic) | 81.4 nM |
| CN(CCCN1CCN(c2ccc3ccccc3c2)CC1)c1cccc(O)c1 | 434 nM |
| CN(CCCN1CCN(c2ccccc2)CC1)c1cccc(Br)c1 | 161 nM |
| CN(CCCN1CCN(c2ccccc2)CC1)c1cccc(Cl)c1 | 179 nM |
| Oc1cccc(N(CCCCCCN2CCN(c3ccccc3)CC2)Cc2ccccc2)c1 | 138 nM |
| CN(CCCCCCN1CCN(c2cccc(C(F)(F)F)c2)CC1)c1cccc(O)c1 | 95.6 nM |

| Compound | Ki |
| --- | --- |
| CN(CCCCCCN1CCC(c2ccccc2)CC1)c1cccc(O)c1 | 226 nM |
| CN(CCCN1CCC(c2ccccc2)(c2ccccc2)CC1)c1cccc(O)c1 | 242 nM |
| CN(CCCN1CCN(c2cccc3ccccc23)CC1)c1cccc(O)c1 | 2.9 nM |
| CCN(CCCCCCN1CCN(c2ccccc2)CC1)c1cccc(O)c1 | 191 nM |
| CCc1[nH]c2ccc(O)cc2c1CCN1CCN(c2cccc3ccccc23)CC1 | 6.6 nM |
| Oc1cccc(N(CCCN2CCN(c3ccccc3)CC2)Cc2ccccc2)c1 | 92.5 nM |
| O=Cc1cccc(NCCCN2CCN(c3ccccc3)CC2)c1 | 13.2 nM |
| CN(CCCCCCN1CCN(c2ccccc2)CC1)c1cccc(O)c1 | 12 nM |
| CN(CCCCCN1CCN(c2ccccc2)CC1)c1cccc(O)c1 | 16.7 nM |
| O=S(=O)(c1ccccc1)N(CCCN1CCN(c2ccccc2)CC1)c1cccc(O)c1 | 12.1 nM |
| Oc1cccc(NCCN2CCN(c3ccccc3)CC2)c1 | 252 nM |
| Oc1cccc(CCCCN2CCN(c3ccccc3)CC2)c1 | 3.1 nM |
| COC(=O)c1cccc(NCCCN2CCN(c3ccccc3)CC2)c1 | 77.9 nM |
| CC(=O)Nc1cccc(N(C)CCCN2CCN(c3ccccc3)CC2)c1 | 161 nM |
| CN(CCCN1CCN(c2ccccc2)CC1)c1cccc(F)c1 | 112 nM |
| CN(CCN1CCN(c2ccccc2)CC1)c1cccc(NS(C)(=O)=O)c1 | 57 nM |
| CCCN(CCCN1CCN(c2ccccc2)CC1)c1cccc(O)c1 | 20.8 nM |

biological target: T1, 5-hydroxytryptamine receptor 7; test: Displacement of [3H]5-HT from human 5-HT7 receptor expressed in HEK293 cells at 10^-5 mol/L after 30 mins by microbeta counting analysis; format: cell-based
How it was run: (§1)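 Membranes incubated 30 min at 25 °C with 5 nmol/L [3H]5-HT in 50 mM Tris-HCl pH 7.4 containing pargyline, CaCl2 and ascorbic acid, with the test compound at a single fixed concentration. Non-specific binding with 100 µM cold 5-HT; separation by filtration; result reported as % displacement.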

| Compound | inhibition |
| --- | --- |
| CN(CCN1CCN(Cc2ccccc2)CC1)c1cccc(O)c1 | 82% |
| CN(CCN1CCN(c2ccccc2)CC1)c1cccc(N)c1 | 85% |
| Oc1ccc2[nH]cc(CCN3CCN(c4cccc(-c5ccccc5)c4)CC3)c2c1 | 88% |
| CN(CCCCCCN1CCN(c2ccnc3cc(Cl)ccc23)CC1)c1cccc(O)c1 | 74% |
| Oc1cccc(OCCN2CCN(c3ccccc3)CC2)c1 | 42% |

biological target: T1, 5-hydroxytryptamine receptor 7; test: Displacement of [3H]5-HT from human 5-HT7 receptor expressed in HEK293 cells at 10^-6 mol/L after 30 mins by microbeta counting analysis; format: cell-based; how it was run: as §1

| Compound | inhibition |
| --- | --- |
| CN(CCN1CCN(Cc2ccccc2)CC1)c1cccc(O)c1 | 42% |
| CN(CCN1CCN(c2ccccc2)CC1)c1cccc(N)c1 | 40% |
| Oc1ccc2[nH]cc(CCN3CCN(c4cccc(-c5ccccc5)c4)CC3)c2c1 | 42% |
| CN(CCCCCCN1CCN(c2ccnc3cc(Cl)ccc23)CC1)c1cccc(O)c1 | 28% |
| Oc1cccc(OCCN2CCN(c3ccccc3)CC2)c1 | 21% |

biological target: T1, 5-hydroxytryptamine receptor 7; test: Antagonist activity at human 5-HT7 receptor expressed in CHO cells assessed as residual 5-HT-stimulated cAMP accumulation at 1 uM relative to control

| Compound | % serotonin response |
| --- | --- |
| CN(CCCCCCN1CCN(c2ccccc2)CC1)c1cccc(O)c1 | 56% |
| CN(CCCCCN1CCN(c2ccccc2)CC1)c1cccc(O)c1 | 69% |
| CN(CCN1CCN(c2ccccc2)CC1)c1cccc(NS(C)(=O)=O)c1 | 48% |
